High-throughput results from PubChem.
The list is not random: actives were taken first. Their share in the collection is about 2.6%.
UCH37 inh – inhibitors of human deubiquitinating enzyme UCH37; purified proteasome/UCH37, Ub-AMC cleavage fluorescence; 330,000 compounds, 0.33% hits; inhibition, % (concentration not given with the values);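 active means mean inhibition over replicate wells above about 20%, limit read from the data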;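 further: 0% = compound-free wells with enzyme and 100% = wells lacking proteasome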
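Material: Human UCH37 enzyme supplied as purified proteasome complex | Schedule: 30 min preincubation with enzyme, 25 min cleavage at room temperature | Detection: AMC fluorescence 355/460 nm | Measure: % inhibition of Ub-AMC cleavage fluorescence | Controls: Wells without proteasome as full block, compound-free enzyme plus substrate as uninhibited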
NSD2 inh – NSD2 (human) methyltransferase inhibition; O96028; NSD2 peptide methylation, AlphaScreen, 120 min; inhibition, % at 12.5 µM; 310,000 compounds, 0.54% hits; AID 743445; in the data active means inhibition above about 50%
Casp6 inh – inhibitors of human caspase-6 | P55212 | purified caspase-6, Z-VEID-R110 cleavage fluorescence | inhibition, % at 12.5 µM | 350,000 compounds, 0.53% hits | AID 686996;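 active means mean inhibition across replicates at least about 35%, with every replicate also reaching that limit, limit read from the data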;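 further: 0% = median of neutral control wells and 100% = no fluorescence left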
FGF22 binding – binders of recombinant human FGF22 by thermal shift; Q9HCT0; SYPRO orange fluorescence; percent of sucrose octasulfate shift, DMSO zero; activity (Tm shift, normalised), % at 9.99 µM; 340,000 compounds, 1.5% hits;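 active means mean Tm shift, scaled 0 neutral to 100 positive control, at about 1.3% or above, every replicate too, limit read from the data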
SIRT5 inh – inhibitors of human sirtuin-5 desuccinylase; Purified SirT5, succinyl-peptide AMC, trypsin-coupled fluorescence; inhibition, % at 15 µM; 330,000 compounds, 1.1% hits; AID 652115; in the data active means inhibition above about 15%
Numbers without * were called inactive; · = no result given.

SMILES	UCH37 inh	NSD2 inh	Casp6 inh	FGF22 binding	SIRT5 inh
CCN(CC)C(=O)C1=C(C)NC(=S)NC1c1cccs1 (stereo not drawn)	27*	-2	1	0	1
COc1ccc(CC(=O)OC(C)CN2CCCCC2)cc1 (stereo not drawn)	4	-7	-2	43*	6
O=[N+]([O-])c1cc(/C=N/Nc2nc3ccccc3[nH]2)c(O)cc1O	·	17	61*	0	10
C[C@@H]1CN([C@H](C)CO)S(=O)(=O)c2ccc(C3=CCCCC3)cc2O[C@H]1CN(C)C(=O)Nc1ccc2c(c1)OCO2	·	·	0	0	20*
COc1cc(C(=O)O)ccc1O	1	·	0	0	-3
CNC(=O)C[C@H]1CC[C@@H]2[C@@H](COc3ccc(NC(=O)c4ccc(C(F)(F)F)cc4)cc3C(=O)N2C)O1	·	·	·	0	·
C[C@@H]1CN([C@@H](C)CO)C(=O)Cc2cc(NC(=O)Cc3ccccc3)ccc2O[C@@H]1CN(C)Cc1ccc(C(F)(F)F)cc1	·	·	1	-1	5
COc1cc(C=NNc2cccc3cccnc23)cc(OC)c1O	-2	·	·	·	·
OCCC1CN(Cc2cccn2-c2ccccn2)CCN1C1CCCCC1 (stereo not drawn)	2	-3	-9	44*	-3
CCOc1ccccc1NC(=O)C(OC(=O)C1CC1)c1ccccc1 (stereo not drawn)	3	-5	-2	41	-1
Cc1cccc(-c2c3c(=O)n(C)c(=O)n(C)c3cn2-c2ccc(O)cc2)c1	-43	0	·	·	·
COc1ccc(S(=O)(=O)N(C)[C@H]2C[C@H]3c4cc(-c5ccccc5)ccc4CCN3C(=O)[C@H]2[C@H](C)O)cc1	·	·	0	0	-2
O=C1c2ccccc2-c2nnc(-c3ccccc3)cc21	0	0	·	·	·
COc1ccc(CCNC(=O)[C@@]2(Sc3ccc(C)cc3)CC(=O)N(C3CCCCC3)[C@@H]2c2ccc(CO)cc2I)cc1	·	·	-1	1	-1
COCC#Cc1ccc([C@H]2[C@H]3CN(C(=O)C4CCC4)CC(=O)N3[C@H]2CO)cc1	·	·	2	·	-5
Cc1nc(Nc2nc3ccccc3o2)nc(C)c1C	4	-1	-3	44*	-7
O=c1c2ccccc2nc(/C=C/c2cccnc2)n1CCc1ccccc1	·	-2	6	0	3
O=C(CSc1ccsc1[N+](=O)[O-])NCc1ccco1	5	3	46*	0	0
O=C(C[C@@H]1C[C@@H]2c3cc(NC(=O)C4CCC4)ccc3O[C@@H]2[C@@H](CO)O1)NC1CCCC1	·	·	0	0	-3
Cc1ccc(N=C2c3ccccc3C(=O)C2[N+](=O)[O-])cc1C (stereo not drawn)	13	-1	-1	43*	2
O=C1NCCCC1C(=O)NN=Cc1ccc([N+](=O)[O-])cc1 (stereo not drawn)	7	·	·	·	·
CCCC#Cc1ccc([C@@H]2[C@@H](CO)N3CCCCN(S(=O)(=O)c4ccccc4C)C[C@H]23)cc1	·	·	5	-1	2
CS(=O)(=O)N1CCN=C1SCc1ccc([N+](=O)[O-])cc1	2	-2	-5	43*	-5
CN(c1ccccc1)S(=O)(=O)c1cccc(NC(=O)CSc2nccc(=O)[nH]2)c1	2	1	2	43*	·
COc1ccc(N2C(=O)C(CN3CCN(C)CC3)C2c2ccccc2)cc1 (stereo not drawn)	-1	2	-1	44*	-4
SMILES	UCH37 inh	NSD2 inh	Casp6 inh	FGF22 binding	SIRT5 inh
COc1ccc(-n2nc(C(=O)O)cc2-c2ccccc2)cc1	5	0	-1	0	18*
CCOc1cc(/C=C2/NC(=O)NC2=O)cc(Br)c1OCc1ccc(C(=O)O)cc1	3	1	43*	·	13
CCOc1ccc(C(=O)CSCCC(=O)O)cc1	2	0	-1	0	112*
C[C@@H]1CN([C@@H](C)CO)S(=O)(=O)c2ccc(C#CCC3CCCC3)cc2O[C@H]1CN(C)Cc1cccc(C(=O)O)c1	·	·	19	0	17*
C[C@@H]1CN([C@@H](C)CO)C(=O)Cc2cc(NS(=O)(=O)c3ccc(F)cc3)ccc2O[C@H]1CN(C)Cc1ccc(C(F)(F)F)cc1	·	·	0	0	36*
O=C(c1cccc(F)c1)N1CCCCN2[C@H](CO)[C@H](c3ccc(-c4ccncc4)cc3)[C@@H]2C1	·	·	0	0	3
CCN(CC)C(=O)N1CCN(S(=O)(=O)c2ccccc2)CC1	-1	-2	-2	43*	-7
C[C@H]1CCCCO[C@H](CN(C)Cc2ccc(C(=O)O)cc2)[C@@H](C)CN([C@@H](C)CO)C(=O)c2cc(N(C)C)ccc2O1	·	·	1	0	7
COC(=O)C1=C(C)NC(C)=C(C(=O)OC)C1c1ccc(N(C)C)cc1	1	5	·	·	·
NC(=O)c1ccc(C(F)(F)F)cn1	5	-2	3	0	32*
COc1cc(CN2CCN(c3cccc(C)c3C)CC2)cc([N+](=O)[O-])c1O	6	13	3	43*	0
COc1ccc(C(=O)NNC(=O)CSc2nnc(C)n2CC2CCCO2)cc1 (stereo not drawn)	4	·	4	44*	-3
O=C(Nc1cc(F)ccc1F)N1CCCCN2[C@H](CO)[C@H](c3ccc(-c4ccccc4)cc3)[C@H]2C1	·	·	-1	0	29*
C=CCn1c(SCC(=O)Nc2cc(C)on2)nnc1C1COc2ccccc2O1 (stereo not drawn)	1	2	8	0	5
CC(=NNC(=O)CNc1ccc(Cl)cc1C)c1ccc(C)cc1	34*	·	·	·	·
C/C(=N\Nc1ccc(C(=O)O)cc1)c1ccc2c(c1)Nc1ccccc1S2	·	·	21	0	24*
COc1ccc(CNCC(=O)Nc2cc(C)nn2-c2nc(C)cc(C)n2)cc1OC	2	1	-2	44*	-1
CCOc1ccccc1C(=O)Nc1cc(C)ccc1NC(=O)c1ccco1	-1	-3	2	1.7*	-1
CC(C)NC(=O)N(C)C[C@H]1Oc2ccc(NC(=O)CCCN(C)C)cc2C(=O)N([C@H](C)CO)C[C@H]1C	·	·	3	0	-1
CCOCCCNC(=O)c1ccc2c(c1)N=C(CC)c1cc(Br)ccc1S2	5	-1	-1	·	17*
COc1ccccc1-c1ccc2c(c1)O[C@H](CN(C)S(=O)(=O)c1ccccc1)[C@@H](C)CN([C@H](C)CO)S2(=O)=O	·	·	-1	0	15
COC(=O)CSc1nnc(CNC(=O)c2ccccc2F)n1-c1ccc(F)cc1	2	1	-7	0	·
CCOC(=O)N1CCC(n2c(SCC(=O)NCCC3=CCCCC3)nc3ccccc3c2=O)CC1	24*	0	·	·	·
O=C(CSc1nnnn1-c1ccccc1)N1N=CCC1c1ccccc1 (stereo not drawn)	5	-4	·	·	·
